Reference: ChEMBL document CHEMBL3272207, “Structure-activity relationship in cinnamamides. 2. Synthesis and pharmacological evaluation of some (E)- and (Z)-N-alkyl-alpha, beta-dimethylcinnamamides substituted on the phenyl group” (J Med Chem, 1977)
The source made the active and inactive calls. The calls are words filed in the database; no cut-off is given here.

Legend:
[1] = test system: Mus musculus; assay: Toxicity in po dosed albino Icem-CET (SPF Caw) mouse assessed as impairment of pinna by Irwin's test; type: organism-based; conditions: in vivo
[2] = test system: Mus musculus; assay: Behavioral toxicity in albino Icem-CET (SPF Caw) mouse assessed as reduction in locomotor activity at 25 to 800 mg/kg, po by Irwin's test; type: organism-based; parameters: dose 25-800 mg/kg, route oral; conditions: in vivo
[3] = test system: Mus musculus; assay: Toxicity in po dosed albino Icem-CET (SPF Caw) mouse assessed as clonic type convulsion by Irwin's test; type: organism-based; conditions: in vivo
Procedure, shortened: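 Irwin test in fasted (9 h) male Icem-CET (SPF Caw) mice, 17-22 g. Oral gavage of a 0.5% Methocel suspension at screening doses of 25-800 mg/kg. Clonic-type convulsions were scored as the minimum effective dose.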

[4] = Behavioral toxicity in po dosed albino Icem-CET (SPF Caw) mouse measured up to 7 days by Irwin's test; type: organism-based; conditions: in vivo
[5] = test system: Mus musculus; assay: Toxicity in po dosed albino Icem-CET (SPF Caw) mouse assessed as impairment of corneal reflexes by Irwin's test; type: organism-based, Cornea; conditions: in vivo
[6] = test system: Mus musculus; assay: Behavioral toxicity in po dosed albino Icem-CET (SPF Caw) mouse assessed as tremors by Irwin's test; type: organism-based; conditions: in vivo
[7] = test system: Mus musculus; assay: Behavioral toxicity in albino Icem-CET (SPF Caw) mouse assessed as positional passivity at 25 to 800 mg/kg, po by Irwin's test; type: organism-based; parameters: dose 25-800 mg/kg, route oral; conditions: in vivo
[8] = test system: Mus musculus; assay: Anticonvulsant activity in albino Icem-CET (SPF Caw) mouse assessed as inhibition of pentylenetetrazole-induced maximal extensor seizures at 100 mg/kg, po administered 30 mins prior challenge; type: functional, organism-based; parameters: dose 100 mg/kg
Procedure, shortened: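 Single-dose screen at 100 mg/kg by gavage in 0.5% Methocel in fasted male Icem-CET (SPF Caw) mice, 17-22 g. Dosing was 30 min before pentylenetetrazole 130 mg/kg ip, and prevention of maximal extensor seizures was scored.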

C/C(C(=O)NC1CC1)=C(\C)c1ccc(F)cc1
Activity [1]: Toxic
Activity [2]: Non-toxic
MED [3]: 800 mg/kg
LD50 at 168 h [4]: 450 mg/kg
Activity [5]: Toxic
ED50 [6]: 600 mg/kg
Activity [7]: Non-toxic
Activity [8]: inactive
